Data reported in ChEMBL document CHEMBL1147382, “Cytotoxic constituents from Hyptis verticillata” (J Nat Prod, 1993).
In brackets after ≈: the same amount, converted by molar mass.

Assays:
[1] = Antimitotic activity in rat ASK cells assessed as reversal of astrocyte formation at 100 ug/mL; type: functional
Outline: (§1)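 Cultured rat glioma (ASK) cells were used, following Swanson et al. The antimitotic read-out was the dose giving 100% reversal of astrocyte conversion. Pure lignans were tested across a range of concentrations.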

[2] = Antimitotic activity in rat ASK cells assessed as reversal of astrocyte formation at 20 ug/mL; type: functional; outline: as §1
[3] = Antimitotic activity in rat ASK cells assessed as reversal of astrocyte formation at 4 ug/mL; type: functional; outline: as §1
[4] = Antimitotic activity in rat ASK cells assessed as reversal of astrocyte formation at 0.8 ug/mL; type: functional; outline: as §1
[5] = Antimitotic activity in rat ASK cells assessed as reversal of astrocyte formation at 0.16 ug/mL; type: functional; outline: as §1
[6] = Antimitotic activity in rat ASK cells assessed as reversal of astrocyte formation at 0.032 ug/mL; type: functional; outline: as §1
[7] = Antimitotic activity in rat ASK cells assessed as reversal of astrocyte formation at 0.0064 ug/mL; type: functional; outline: as §1
[8] = Antimitotic activity in rat ASK cells assessed as reversal of astrocyte formation at 0.00128 ug/mL; type: functional
Outline: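 Cultured rat glioma (ASK) cells, run essentially by a previously published astrocyte-formation procedure. Antimitotic potential is scored as the dose needed to give 100% reversal of astrocyte conversion.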

[9] = Toxicity in brine shrimp; type: organism-based; conditions: artemia, in vivo
P388 = assay: Cytotoxicity in mouse P388 cells; type: functional; conditions: read-out: ED50 (the source's name)
A-431 = assay: Cytotoxicity against human A431 cells; type: functional; conditions: read-out: ED50 (the source's name)
[10] = Cytotoxicity against human BC1 cells; type: functional; conditions: read-out: ED50 (the source's name)
Col2 = assay: Cytotoxicity against human Col2 cells; type: functional; conditions: read-out: ED50 (the source's name)
HT = assay: Cytotoxicity against human HT cells; type: functional; conditions: read-out: ED50 (the source's name)
[11] = Cytotoxicity against human KBV1 cells; type: functional; conditions: KB-V1, read-out: ED50 (the source's name)
LNCaP = assay: Cytotoxicity against human LNCAP cells; type: functional; conditions: read-out: ED50 (the source's name)
Lu1 = assay: Cytotoxicity against human Lu1 cells; type: functional; conditions: read-out: ED50 (the source's name)
[12] = Cytotoxicity against human U373 cells; type: functional, U-373MG ATCC; conditions: U373 MG, read-out: ED50 (the source's name)
ZR-75-1 = assay: Cytotoxicity against human ZR-75-1 cells; type: functional; conditions: read-out: ED50 (the source's name)
KB = assay: Cytotoxicity against human KB cells; type: functional; conditions: read-out: ED50 (the source's name)

Row | Structure (SMILES) | Activity [1] [%] | Activity [2] [%] | Activity [3] [%] | Activity [4] [%] | Activity [5] [%] | Activity [6] [%] | Activity [7] [%] | Activity [8] [%] | LC50 [9] [mg/L] | EC50 (P388) [mg/L] | EC50 (A-431) [mg/L] | EC50 [10] [mg/L] | EC50 (Col2) [mg/L] | EC50 (HT) [mg/L] | EC50 [11] [mg/L] | EC50 (LNCaP) [mg/L] | EC50 (Lu1) [mg/L] | EC50 [12] [mg/L] | EC50 (ZR-75-1) [mg/L] | EC50 (KB) [mg/L]
1 | COc1cc2c(c(OC)c1OC)-c1ccc(OC)c(=O)cc1[C@@H](NC(C)=O)CC2 [COLCHICINE] | 100 | 100 | 100 | 70 | 0 | 0 | 0 | 0 |  |  |  |  |  |  |  |  |  |  |  | 
2 | CC[C@]1(O)C[C@H]2CN(CCc3c([nH]c4ccccc34)[C@@](C(=O)OC)(c3cc4c(cc3OC)N(C=O)[C@H]3[C@@](O)(C(=O)OC)[C@H](OC(C)=O)[C@]5(CC)C=CCN6CC[C@]43[C@@H]65)C2)C1 [VINCRISTINE] | 100 | 100 | 100 | 100 | 100 | 0 | 0 | 0 |  |  |  |  |  |  |  |  |  |  |  | 
3 | COc1cc([C@@H]2c3cc4c(cc3C[C@@H]3COC(=O)[C@H]32)OCO4)cc(OC)c1OC [ISODEOXYPODOPHYLLOTOXIN] | 100 | 100 | 0 | 0 | 0 | 0 | 0 |  | > 500 | > 20 | 6.2 (≈ 15.6 µM) | 17.5 (≈ 43.9 µM) | 8.9 (≈ 22.3 µM) | 10.7 (≈ 26.9 µM) | 11.5 (≈ 28.9 µM) | 12 (≈ 30.1 µM) | 15.9 (≈ 39.9 µM) | 2.9 (≈ 7.28 µM) | 13.2 (≈ 33.1 µM) | 6.7 (≈ 16.8 µM)
4 | COc1cc(-c2c3c(c(O)c4c(OC)c5c(cc24)OCO5)COC3=O)cc(OC)c1OC | 100 | 100 | 0 | 0 | 0 | 0 | 0 |  | > 500 | 4 (≈ 9.08 µM) | 6.2 (≈ 14.1 µM) | 7.6 (≈ 17.3 µM) | 12.8 (≈ 29.1 µM) | 15.6 (≈ 35.4 µM) | 8.7 (≈ 19.8 µM) | 11.6 (≈ 26.3 µM) | 11.7 (≈ 26.6 µM) | 16.3 (≈ 37 µM) | > 20 | 6 (≈ 13.6 µM)
5 | COc1cc(-c2c3c(cc4c(OC)c5c(cc24)OCO5)COC3=O)cc(OC)c1OC | 100 | 100 | 100 | 0 | 0 | 0 | 0 |  | 435 (≈ 1020 µM) | 1.8 (≈ 4.24 µM) | > 20 | 2.9 (≈ 6.83 µM) | 3.2 (≈ 7.54 µM) | 3.4 (≈ 8.01 µM) | 4.2 (≈ 9.9 µM) | 3.2 (≈ 7.54 µM) | 4.3 (≈ 10.1 µM) | 5.9 (≈ 13.9 µM) | > 20 | 2.2 (≈ 5.18 µM)
6 | COc1cc([C@@H]2c3cc4c(cc3[C@H](O)[C@H]3COC(=O)[C@H]23)OCO4)cc(OC)c1OC [PODOFILOX] | 100 | 100 | 100 | 100 | 100 | 100 | 0 |  | 0.2 (≈ 0.483 µM) | 0.003 (≈ 0.00724 µM) | 0.03 (≈ 0.0724 µM) | 0.03 (≈ 0.0724 µM) | 0.005 (≈ 0.0121 µM) | 0.003 (≈ 0.00724 µM) | 0.06 (≈ 0.145 µM) | 0.04 (≈ 0.0965 µM) | 0.008 (≈ 0.0193 µM) | 0.004 (≈ 0.00965 µM) | 0.4 (≈ 0.965 µM) | 0.08 (≈ 0.193 µM)
7 | COc1cc([C@@H]2c3cc4c(cc3C[C@H]3COC(=O)[C@H]32)OCO4)cc(OC)c1OC [DEOXYPICROPODOPHYLLIN] | 100 | 100 | 100 | 100 | 0 | 0 | 0 |  | 142 (≈ 355 µM) | 0.1 (≈ 0.251 µM) | > 20 | 2.1 (≈ 5.27 µM) | 0.3 (≈ 0.753 µM) | 0.2 (≈ 0.502 µM) | 0.7 (≈ 1.76 µM) | 0.2 (≈ 0.502 µM) | 0.09 (≈ 0.226 µM) | 0.1 (≈ 0.251 µM) | 0.6 (≈ 1.51 µM) | 0.1 (≈ 0.251 µM)
8 | COc1cc(-c2c3c(cc4cc5c(cc24)OCO5)COC3=O)cc(OC)c1OC [DEOXYDEHYDROPODOPHYLLOTOXIN] | 100 | 0 | 0 | 0 |  |  |  |  | > 500 | > 5 | 6.2 (≈ 15.7 µM) | > 20 | 16.7 (≈ 42.3 µM) | > 20 | > 20 | 11.6 (≈ 29.4 µM) | 18.8 (≈ 47.7 µM) | > 20 | > 20 | 11.4 (≈ 28.9 µM)
9 | COc1cc2cc(c1Cl)N(C)C(=O)C[C@H](OC(=O)[C@H](C)N(C)C(C)=O)[C@]1(C)O[C@H]1[C@H](C)[C@@H]1C[C@@](O)(NC(=O)O1)[C@H](OC)/C=C/C=C(\C)C2 [MAYTANSINE] | 100 | 100 | 100 | 100 | 100 | 100 | 100 | 0 |  |  |  |  |  |  |  |  |  |  |  | 
10 | COc1cc([C@@H]2c3cc4c(cc3C[C@H]3COC(=O)[C@@H]32)OCO4)cc(OC)c1OC [DESOXYPODOPHYLLOTOXIN] | 100 | 100 | 100 | 100 | 100 | 100 | 0 |  |  | 0.002 (≈ 0.00502 µM) | 4.3 (≈ 10.8 µM) | 0.001 (≈ 0.00251 µM) | 0.01 (≈ 0.0251 µM) | 0.003 (≈ 0.00753 µM) | 0.06 (≈ 0.151 µM) | 0.01 (≈ 0.0251 µM) | 0.002 (≈ 0.00502 µM) | 0.001 (≈ 0.00251 µM) | 2 (≈ 5.02 µM) | 0.05 (≈ 0.125 µM)
11 | CC[C@]1(O)C[C@@H]2CN(CCc3c([nH]c4ccccc34)[C@@](C(=O)OC)(c3cc4c(cc3OC)N(C)[C@H]3[C@@](O)(C(=O)OC)[C@H](OC(C)=O)[C@]5(CC)C=CCN6CC[C@]43[C@@H]65)C2)C1 [VINBLASTINE] | 100 | 100 | 100 | 100 | 100 | 100 | 0 | 0 |  |  |  |  |  |  |  |  |  |  |  | 
12 | COc1cc(-c2c3c(c(O)c4cc5c(cc24)OCO5)COC3=O)cc(OC)c1OC [DEHYDROPODOPHYLLOTOXIN] | 100 | 100 | 0 | 0 | 0 | 0 | 0 |  | 255 (≈ 621 µM) | > 5 | > 20 | 15.2 (≈ 37 µM) | 8.9 (≈ 21.7 µM) | 9.7 (≈ 23.6 µM) | 13 (≈ 31.7 µM) | 11.7 (≈ 28.5 µM) | 10.6 (≈ 25.8 µM) | > 20 | > 20 | 5 (≈ 12.2 µM)
